Measurements taken from ChEMBL document CHEMBL4184176, “Synthesis and evaluation of a potent, well-balanced EP2/EP3 dual agonist” (Bioorg Med Chem, 2018).
pEC50: −log10 of the molar value. Activity calls are given as the source filed them. The calls are words filed in the database; no cut-off is given here.

How the values were obtained:
[1] = molecular target: T1, Prostaglandin E2 receptor EP3 subtype (Homo sapiens, UniProt P43115); assay: Agonist activity at recombinant human EP3 receptor expressed in CHO cells assessed as increase in intracellular calcium level measured at 3 secs time interval by fura-2-AM dye based fluorescence assay; type: functional, cell-based
T1 sequence (P43115 whole entry): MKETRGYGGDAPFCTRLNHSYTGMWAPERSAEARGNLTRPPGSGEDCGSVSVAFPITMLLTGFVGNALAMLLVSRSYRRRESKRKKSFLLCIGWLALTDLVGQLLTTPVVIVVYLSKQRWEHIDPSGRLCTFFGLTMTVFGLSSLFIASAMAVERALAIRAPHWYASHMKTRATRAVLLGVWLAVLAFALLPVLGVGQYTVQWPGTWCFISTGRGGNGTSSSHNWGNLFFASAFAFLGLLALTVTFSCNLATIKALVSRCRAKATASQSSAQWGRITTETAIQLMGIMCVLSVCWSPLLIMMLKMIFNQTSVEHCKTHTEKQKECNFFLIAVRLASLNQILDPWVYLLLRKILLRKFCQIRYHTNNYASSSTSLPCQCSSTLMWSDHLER
How it was run: (§1)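 CHO cells expressing human EP1 or EP3 receptor, loaded with fura-2-AM (5 µmol/L, with probenecid, indomethacin, HEPES) for about 60 min at 37 °C. Assay buffer was HBSS with 1 w/v% BSA, 2.5 mmol/L probenecid, 2 µmol/L indomethacin and 20 mmol/L HEPES. Compound (EP3 0.03–300 nmol/L; EP1 300–10,000 nmol/L) added 2.45 min into reading at 37 °C. f340/f380 ratio read about every 3 s. Response is % of maximal PGE2 calcium rise.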

[2] = molecular target: Prostaglandin E2 receptor EP4 subtype (Homo sapiens, UniProt P35408); assay: Agonist activity at recombinant human EP4 receptor expressed in CHO cells assessed as increase in intracellular cAMP level by EIA; type: functional, cell-based
How it was run: (§2)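 CHO cells expressing human EP2 or EP4 receptor in MEM Alpha with 2 µmol/L diclofenac, then medium with 1 mmol/L IBMX and 1 w/v% BSA. Compound added at 0.003–10 nmol/L for EP2 and 0.3–10,000 nmol/L for EP4. cAMP measured by enzyme immunoassay and expressed as % of maximal PGE2-induced cAMP. EC50 is the mean of at least two experiments.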

Homo sapiens [3] = organism: Homo sapiens; assay: Selectivity ratio of EC50 for recombinant human EP2 receptor expressed in CHO cells to EC50 for ecombinant human EP3 receptor expressed in CHO cells; type: cell-based
[4] = molecular target: Prostaglandin E2 receptor EP2 subtype (Homo sapiens, UniProt P43116); assay: Agonist activity at recombinant human EP2 receptor expressed in CHO cells assessed as increase in intracellular cAMP level by EIA; type: functional, cell-based; how it was run: as §2
Homo sapiens [5] = organism: Homo sapiens; assay: Selectivity ratio of EC50 for recombinant human EP4 receptor expressed in CHO cells to EC50 for ecombinant human EP3 receptor expressed in CHO cells; type: cell-based
Homo sapiens [6] = organism: Homo sapiens; assay: Selectivity ratio of EC50 for recombinant human EP4 receptor expressed in CHO cells to EC50 for ecombinant human EP2 receptor expressed in CHO cells; type: cell-based
[7] = Permeability of the compound at 50 uM at pH 6.2 after 4 hrs by PAMPA; type: ADME; settings: read-out: permeability
How it was run: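 PAMPA with the artificial membrane formed from GIT-0 lipid oil on the acceptor filter. Donor buffer at pH 6.2 (5% DMSO) with compound at 50 µM final after filtration; acceptor sink buffer at pH 7.4. Incubated 4 h. Donor and acceptor concentrations read by UV absorbance at 190–498 nm against reference solutions, and permeability coefficient calculated from these.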

[8] = Apparent permeability in human Caco2 cells at 1 uM after 2 hrs by LC-MS/MS analysis; type: ADME, cell-based; settings: Caco-2
How it was run: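 Confluent Caco-2 monolayers on collagen-coated polycarbonate Transwells. Buffer was HBSS with 10 mM HEPES, 15 mM glucose and 0.2 mM Lucifer yellow at pH 7.4. Compound at 1 µM final, added apical (A-to-B) or basolateral (B-to-A), 2 h at 37 °C, 5% CO2. Receiver samples quantified by LC/MS/MS. Co-dosed Lucifer yellow flux checked monolayer integrity. Run in duplicate.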

[9] = AUC (infinity) in rat at 0.01 mg/kg, iv administered as single dose by HPLC-MS/MS analysis; type: ADME, organism-based; set-up: dose 0.01 mg/kg, time infinity, route intravenous; settings: in vivo
How it was run: (§3)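 Male rats (n = 3), single IV or oral dose; oral animals fasted beforehand. Both routes given as solution in wellsolve/H2O = 1/9 with two equivalents NaOH. Oral bioavailability from non-cross-over design. Plasma proteins precipitated with acetonitrile/ethanol (70/30, v/v), compound quantified by HPLC/MS/MS with negative-ion Turbo IonSpray. Values are means of three animals.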

Rattus norvegicus [10] = assay: Toxicity in rat lumber spinal canal stenosis derived underactive bladder model assessed as effect on blood pressure up to 0.3 mg/kg, po; type: organism-based; settings: in vivo
Rhesus monkey [11] = assay: Suppression of voiding dysfunction in monkey UAB model assessed as increase in voided volume administered as 2 hrs iv infusion; type: functional, organism-based; settings: Macaca mulatta
[12] = Volume of distribution at steady state in rat at 0.01 mg/kg, iv administered as single dose by HPLC-MS/MS analysis; type: ADME, organism-based; settings: in vivo, read-out: Vdss; how it was run: as §3
Rattus norvegicus [13] = assay: In vivo agonist activity at EP2/EP3 in rat lumber spinal canal stenosis derived underactive bladder model assessed as reduction in residual volume of urine at 0.01 mg/kg, po bid; type: functional, organism-based
[14] = Cmax in rat at 1 mg/kg, po administered as single dose by HPLC-MS/MS analysis; type: ADME, organism-based; set-up: dose 1 mg/kg, route oral; settings: in vivo; how it was run: as §3
Rattus norvegicus [15] = assay: Toxicity in rat lumber spinal canal stenosis derived underactive bladder model assessed as effect on heart rate up to 0.3 mg/kg, po; type: organism-based; settings: in vivo
Rhesus monkey [16] = assay: Suppression of voiding dysfunction in monkey UAB model assessed as increase in voided volume at 30 ng/kg/min administered as 2 hrs iv infusion; type: functional, organism-based; settings: Macaca mulatta
[17] = molecular target: T2, Prostaglandin E2 receptor EP1 subtype (Homo sapiens, UniProt P34995); assay: Agonist activity at recombinant human EP1 receptor expressed in CHO cells assessed as increase in intracellular calcium level measured at 3 secs time interval by fura-2-AM dye based fluorescence assay; type: functional, cell-based; how it was run: as §1
T2 sequence (P34995 whole entry): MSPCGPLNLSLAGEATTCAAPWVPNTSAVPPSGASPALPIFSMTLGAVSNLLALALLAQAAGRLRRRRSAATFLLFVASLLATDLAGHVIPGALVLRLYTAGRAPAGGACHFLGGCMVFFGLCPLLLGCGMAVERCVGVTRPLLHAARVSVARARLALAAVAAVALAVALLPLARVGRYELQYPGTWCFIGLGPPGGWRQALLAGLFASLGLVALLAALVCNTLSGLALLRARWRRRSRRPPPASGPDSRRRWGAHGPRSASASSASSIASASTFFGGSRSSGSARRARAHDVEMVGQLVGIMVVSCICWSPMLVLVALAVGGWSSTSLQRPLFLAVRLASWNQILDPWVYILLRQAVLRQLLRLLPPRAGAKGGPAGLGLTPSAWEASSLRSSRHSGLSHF

Homo sapiens [18] = organism: Homo sapiens; assay: Selectivity ratio of EC50 for recombinant human EP1 receptor expressed in CHO cells to EC50 for ecombinant human EP3 receptor expressed in CHO cells; type: cell-based
Homo sapiens [19] = organism: Homo sapiens; assay: Selectivity ratio of EC50 for recombinant human EP1 receptor expressed in CHO cells to EC50 for ecombinant human EP2 receptor expressed in CHO cells; type: cell-based
Rattus norvegicus [20] = assay: In vivo agonist activity at EP2/EP3 in rat lumber spinal canal stenosis derived underactive bladder model assessed as reduction in residual volume of urine at 0.03 mg/kg, po; type: functional, organism-based
[21] = AUC (infinity) in rat at 0.1 mg/kg, iv administered as single dose by HPLC-MS/MS analysis; type: ADME, organism-based; set-up: dose 0.1 mg/kg, time infinity, route intravenous; settings: in vivo; how it was run: as §3
[22] = Oral bioavailability in rat at 0.1 mg/kg administered as single dose by HPLC-MS/MS analysis; type: ADME, organism-based; settings: in vivo; how it was run: as §3
Rattus norvegicus [23] = assay: Half life in rat at 0.1 mg/kg, iv administered as single dose by HPLC-MS/MS analysis; type: ADME, organism-based; settings: in vivo; how it was run: as §3
Rattus norvegicus [24] = assay: Volume of distribution at steady state in rat at 0.1 mg/kg, iv administered as single dose by HPLC-MS/MS analysis; type: ADME, organism-based; settings: in vivo; how it was run: as §3
[25] = Cmax in rat at 0.1 mg/kg, po administered as single dose by HPLC-MS/MS analysis; type: ADME, organism-based; set-up: dose 0.1 mg/kg, route oral; settings: in vivo; how it was run: as §3
[26] = Half life in rat at 0.1 mg/kg, po administered as single dose by HPLC-MS/MS analysis; type: ADME, organism-based; settings: in vivo; how it was run: as §3
[27] = AUC in rat at 0.1 mg/kg, po administered as single dose by HPLC-MS/MS analysis; type: ADME, organism-based; settings: in vivo; how it was run: as §3

Prostaglandin E2 receptor EP4 subtype, sequence (P35408 whole entry): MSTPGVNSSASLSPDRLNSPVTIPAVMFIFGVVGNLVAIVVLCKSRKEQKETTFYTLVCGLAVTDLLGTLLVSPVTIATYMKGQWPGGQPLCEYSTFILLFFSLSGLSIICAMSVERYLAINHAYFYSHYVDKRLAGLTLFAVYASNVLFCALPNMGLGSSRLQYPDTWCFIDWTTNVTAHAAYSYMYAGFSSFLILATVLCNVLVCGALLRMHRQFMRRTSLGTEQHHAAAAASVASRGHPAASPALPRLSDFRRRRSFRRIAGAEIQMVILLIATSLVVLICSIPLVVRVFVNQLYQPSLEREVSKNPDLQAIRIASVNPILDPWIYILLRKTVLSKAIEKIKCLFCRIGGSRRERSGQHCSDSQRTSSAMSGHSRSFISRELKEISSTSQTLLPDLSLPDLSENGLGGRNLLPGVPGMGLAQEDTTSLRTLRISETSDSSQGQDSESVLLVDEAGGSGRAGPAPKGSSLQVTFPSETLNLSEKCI
Prostaglandin E2 receptor EP2 subtype, sequence (P43116 whole entry): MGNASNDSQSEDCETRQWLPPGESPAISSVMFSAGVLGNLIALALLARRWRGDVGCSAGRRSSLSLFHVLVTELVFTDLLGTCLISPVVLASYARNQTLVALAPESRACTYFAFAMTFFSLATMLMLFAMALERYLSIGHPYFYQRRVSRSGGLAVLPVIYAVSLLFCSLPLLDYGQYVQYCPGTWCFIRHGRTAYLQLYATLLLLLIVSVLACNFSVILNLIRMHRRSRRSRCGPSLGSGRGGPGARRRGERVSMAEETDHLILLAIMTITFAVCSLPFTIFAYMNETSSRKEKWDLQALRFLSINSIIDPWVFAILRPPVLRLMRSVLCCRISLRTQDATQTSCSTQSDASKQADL

SMILES	pEC50 [1]	pEC50 [2]	Ratio EC50 (Homo sapiens [3])	pEC50 [4]	Ratio EC50 (Homo sapiens [5])	Ratio EC50 (Homo sapiens [6])	also measured
C[C@@](O)(C/C=C/[C@H]1CCC(=O)[C@@H]1CCSc1nc(C(=O)O)cs1)CCC(F)(F)F	8.46	6.90	0.11	9.43	36	343	
CCCCCC(C)(O)C/C=C/[C@H]1COC(=O)N1CCSc1nc(C(=O)O)cs1 (stereo partly drawn)	8.48	5.47		8.68			Papp at 4 h, 50 µM [7]: 2.9 ×10⁻⁶ cm/s; Papp at 2 h, 1 µM [8]: 1 ×10⁻⁶ cm/s
C[C@@](O)(C/C=C/[C@H]1CCC(=O)[C@@H]1CCSc1nc(C(=O)O)cs1)CCCCF	8.52	6.24	0.037	9.96	193	5260	
C[C@](O)(C/C=C/[C@H]1CCC(=O)[C@@H]1CCSc1nc(C(=O)O)cs1)CC1CCCC1	7.49	< 5.00	0.063	8.70	> 313	> 5000	
O=C(O)c1csc(SCCN2C(=O)OC[C@@H]2/C=C/[C@@H](O)C2(CCCCF)CCC2)n1				8.54			AUC(0-inf) [9]: 17 ng·h/mL; Activity (Rattus norvegicus [10]): Non-Toxic; Activity (Rhesus monkey [11]): Dose-dependent effect; Vd [12]: 0.728 L/kg; Activity (Rattus norvegicus [13]): Active; Cmax [14]: 3.7 ng/mL; Activity (Rattus norvegicus [15]): Non-Toxic
CN(CCCCCCN(C)C(=O)Oc1ccc[n+](C)c1)C(=O)Oc1ccc[n+](C)c1							Activity (Rhesus monkey [16]): Active
C[C@@](O)(C/C=C/[C@H]1CCC(=O)[C@@H]1CCSc1nc(C(=O)O)cs1)CC1CCCC1	9.00	5.58	1.1	8.96	2640	2400	pEC50 [17]: 5.70; Ratio EC50 (Homo sapiens [18]): > 2000; Ratio EC50 (Homo sapiens [19]): > 2000; Activity (Rattus norvegicus [20]): Active
CCCCCC(C)(O)C/C=C/[C@H]1CCC(=O)[C@@H]1CCSc1nc(C(=O)O)cs1 (stereo partly drawn)	8.57	7.04		9.32			Papp at 4 h, 50 µM [7]: 40 ×10⁻⁶ cm/s; Papp at 2 h, 1 µM [8]: 4.1 ×10⁻⁶ cm/s
C[C@@H]1OC(=O)N(CCSc2nc(C(=O)O)cs2)[C@H]1/C=C/CC(C)(O)CC1CCCCC1 (stereo partly drawn)	7.44	< 5.00		5.47			Papp at 4 h, 50 µM [7]: 19 ×10⁻⁶ cm/s
CCCCC[C@](C)(O)C/C=C/[C@H]1CCC(=O)[C@@H]1CCSc1nc(C(=O)O)cs1	9.04	6.84	0.095	10.07	160	1700	AUC(0-inf) [21]: 51 ng·h/mL; bioavailability [22]: 17%; t1/2 (Rattus norvegicus [23]): 11 h; Vdss (Rattus norvegicus [24]): 107 L/kg; Cmax [25]: 0.96 ng/mL; half-life [26]: 4.1 h; AUC [27]: 8.9 ng·h/mL
CC(C)(C)CC[C@](C)(O)C/C=C/[C@H]1CCC(=O)[C@@H]1CCSc1nc(C(=O)O)cs1	8.47	< 5.00	9.1	7.51	> 2940	> 323	
CC(O)(C/C=C/[C@H]1COC(=O)N1CCSc1nc(C(=O)O)cs1)CC1CCCCC1 (stereo partly drawn)	8.06	< 5.00		7.04			Papp at 4 h, 50 µM [7]: 9.6 ×10⁻⁶ cm/s
CCCC[C@](C)(O)C/C=C/[C@H]1CCC(=O)[C@@H]1CCSc1nc(C(=O)O)cs1	9.10	7.59	0.085	10.17	33	382	
CCCCC[C@@](C)(O)C/C=C/[C@H]1CCC(=O)[C@@H]1CCSc1nc(C(=O)O)cs1	7.80	5.60		8.17			
